According to ChEMBL document CHEMBL4393678, “Novel Tetrahydroquinazolinamines as Selective Histamine 3 Receptor Antagonists for the Treatment of Obesity” (J Med Chem, 2019):
Activity calls are given as the source filed them. The rule behind the calls is not given here.

What was measured:
Histamine H2 receptor [1] = target: T1, Histamine H2 receptor (Homo sapiens, UniProt P25021); experiment: Agonist activity at recombinant human Gs-coupled H2 receptor expressed in HEK293T cells assessed as inhibition of forskolin-stimulated cAMP accumulation preincubated for 10 to 15 followed by forskolin-stimulation by Glo-sensor assay; format: functional, cell-based
[2] = target: Histamine H1 receptor (Homo sapiens) (UniProt P35367); experiment: Antagonist activity at H1R (unknown origin) expressed in HEK293 cells harboring luc2P/NFAT-RE plasmid at 10 uM after 6 to 8 hrs by luciferase reporter gene assay; format: cell-based
In short: (§1)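 NFAT-RE luciferase assay in HEK293T cells transiently co-transfected with luc2P/NFAT-RE plasmid and receptor plasmid. Cells plated in DMEM and incubated overnight at 37 °C, 5% CO₂. Compounds and reference ligands applied for 6-8 h. Luciferase read after adding Bright-Glo substrate (1 mg/ml final).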

Histamine H2 receptor [3] = target: T1, Histamine H2 receptor; experiment: Agonist activity at recombinant human Gs-coupled H2 receptor expressed in HEK293T cells assessed as inhibition of forskolin-stimulated cAMP accumulation at 10 uM preincubated for 10 to 15 followed by forskolin-stimulation by Glo-sensor assay relative to control; format: functional, cell-based; design: scale not given: the % may be the effect or the level left
In short: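 HEK293T cells were transiently co-transfected with GloSensor-22F cAMP plasmid and human H2R plasmid, then held 15–18 h at 37 °C in 5% CO2. Cells were loaded with sodium luciferin (1 mg/ml) for 90 min. Agonist mode used 10 µM compound, with luminescence read directly after 10–15 min. Screening was in triplicate, scored as ≥50% change versus control.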

[4] = target: Histamine H4 receptor (Homo sapiens) (UniProt Q9H3N8); experiment: Agonist activity at recombinant human Gi-coupled H4 receptor expressed in HEK293T cells assessed as inhibition of forskolin-stimulated cAMP accumulation at 10 uM preincubated for 10 to 15 followed by forskolin-stimulation by Glo-sensor assay; format: functional, cell-based
Histamine H3 receptor [5] = target: T2, Histamine H3 receptor (Homo sapiens, UniProt Q9Y5N1); experiment: Antagonist activity at recombinant human Gi-coupled H3 receptor expressed in HEK293T cells assessed as reduction in histamine-induced inhibition of forskolin-stimulated cAMP accumulation preincubated for 10 to 15 followed by histamine addition for 10 mins and subsequent forskolin-stimulation by Glo-sensor assay; format: functional, cell-based
[6] = target: Histamine H4 receptor (Homo sapiens) (UniProt Q9H3N8); experiment: Antagonist activity at recombinant human Gi-coupled H4 receptor expressed in HEK293T cells assessed as reduction in histamine-induced inhibition of forskolin-stimulated cAMP accumulation at 10 uM preincubated for 10 to 15 followed by histamine addition for 10 mins and subsequent forskolin-stimulation by Glo-sensor assay; format: functional, cell-based
[7] = target: Histamine H1 receptor (Homo sapiens) (UniProt P35367); experiment: Agonist activity at H1R (unknown origin) expressed in HEK293 cells harboring luc2P/NFAT-RE plasmid at 10 uM after 6 to 8 hrs by luciferase reporter gene assay; format: cell-based; in short: as §1
Mus musculus [8] = experiment: Anorexic effect in 12 hrs fasted db/db-induced obese C57BL/6J mouse model assessed as reduction in cumulative food intake at 20 mg/kg, ip pretreated for 30 mins followed by food addition measured after 4 hrs; format: functional, organism-based
Histamine H3 receptor [9] = target: T2, Histamine H3 receptor; experiment: Displacement of [3H]N-alpha-methylhistamine from recombinant human H3 receptor expressed in HEK293T cells measured after 90 mins by liquid scintillation counting method; format: cell-based
Mus musculus [10] = experiment: Anorexic effect in high fat diet-induced obese C57BL/6J mouse model assessed as reduction in cumulative food intake at 10 mg/kg, po pretreated for 30 mins followed by food addition measured after 4 hrs relative to control; format: functional; design: scale not given: the % may be the effect or the level left
In short: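 Male C57BL/6J mice on high-fat diet, starved 12 h (8 am–8 pm) with water available, housed singly. Oral dose in 5% gum acacia in normal saline, vehicle group alongside. Food given 30 min after dosing, and cumulative intake measured over the 4 h night phase (9 pm–1 am). One-way ANOVA with Newman-Keuls test.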

Mus musculus [11] = experiment: Anti-obesity activity in high fat diet-induced obese C57BL/6J mouse model assessed as change in body weight at 10 mg/kg, po measured after 6 weeks (reference value: 3.86 +/- 0.99 g); format: functional
In short: (§2)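 Male C57BL/6J mice (6–8 weeks, 22–25 g) on high-fat diet, with a normal-chow group included. Daily chronic oral dosing against vehicle for six weeks. Percent body weight change followed over the treatment days, and net body weight change taken at six weeks. n=5-6 per group. Two-way ANOVA, or one-way ANOVA with Newman-Keuls test.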

Mus musculus [12] = experiment: Anti-obesity activity in high fat diet-induced obese C57BL/6J mouse model assessed as reduction in body weight at 10 mg/kg, po; format: functional, organism-based; conditions: TDE = time-dependent effect; in short: as §2
Mus musculus [13] = experiment: Anti-obesity activity in high fat diet-induced obese C57BL/6J mouse model assessed as reduction in body fat mass at 10 mg/kg, po measured after 6 weeks relative to control by NMR-based magnetic resonance imaging analysis; format: functional; design: scale not given: the % may be the effect or the level left
In short: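 Male C57BL/6J mice on high-fat diet dosed orally for six weeks against a vehicle-treated high-fat diet group and a chow group. Body composition (fat mass, lean mass, % body fat) measured by EchoMRI live scanning. n=5-6. One-way ANOVA with Newman-Keuls test.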

[14] = target: T3, Cholecystokinin receptor type A (Homo sapiens, UniProt P32238); experiment: Displacement of [I125]bolton hunter-CCK-8S from recombinant human CCK1 receptor expressed in stable CHO cells measured after 1 to 2 hrs by microscintillation counting method; format: cell-based
T3 sequence (P32238 whole entry): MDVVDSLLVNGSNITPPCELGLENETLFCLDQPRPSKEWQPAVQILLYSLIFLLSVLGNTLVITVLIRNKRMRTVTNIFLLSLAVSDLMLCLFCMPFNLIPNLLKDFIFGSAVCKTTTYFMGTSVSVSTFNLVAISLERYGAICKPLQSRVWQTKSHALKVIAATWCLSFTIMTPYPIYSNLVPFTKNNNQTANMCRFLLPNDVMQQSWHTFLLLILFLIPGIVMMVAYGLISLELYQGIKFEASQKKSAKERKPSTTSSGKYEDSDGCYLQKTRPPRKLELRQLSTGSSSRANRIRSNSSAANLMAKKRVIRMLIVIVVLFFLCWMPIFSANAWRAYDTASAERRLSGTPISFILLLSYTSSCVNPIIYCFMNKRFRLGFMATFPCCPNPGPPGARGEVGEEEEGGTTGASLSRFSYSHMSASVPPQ

Histamine H4 receptor (Homo sapiens), sequence (Q9H3N8 whole entry): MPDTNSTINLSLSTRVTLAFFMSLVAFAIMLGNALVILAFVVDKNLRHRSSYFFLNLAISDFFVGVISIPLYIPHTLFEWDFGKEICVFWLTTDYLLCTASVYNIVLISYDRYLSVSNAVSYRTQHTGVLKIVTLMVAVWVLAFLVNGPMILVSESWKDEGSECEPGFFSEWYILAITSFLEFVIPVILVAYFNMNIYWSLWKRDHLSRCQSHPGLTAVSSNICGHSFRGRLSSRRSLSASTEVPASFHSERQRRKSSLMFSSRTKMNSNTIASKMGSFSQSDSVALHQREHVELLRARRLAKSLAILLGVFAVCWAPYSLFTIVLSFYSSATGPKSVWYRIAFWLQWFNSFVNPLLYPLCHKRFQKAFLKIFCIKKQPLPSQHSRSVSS
T2 sequence (Q9Y5N1 whole entry): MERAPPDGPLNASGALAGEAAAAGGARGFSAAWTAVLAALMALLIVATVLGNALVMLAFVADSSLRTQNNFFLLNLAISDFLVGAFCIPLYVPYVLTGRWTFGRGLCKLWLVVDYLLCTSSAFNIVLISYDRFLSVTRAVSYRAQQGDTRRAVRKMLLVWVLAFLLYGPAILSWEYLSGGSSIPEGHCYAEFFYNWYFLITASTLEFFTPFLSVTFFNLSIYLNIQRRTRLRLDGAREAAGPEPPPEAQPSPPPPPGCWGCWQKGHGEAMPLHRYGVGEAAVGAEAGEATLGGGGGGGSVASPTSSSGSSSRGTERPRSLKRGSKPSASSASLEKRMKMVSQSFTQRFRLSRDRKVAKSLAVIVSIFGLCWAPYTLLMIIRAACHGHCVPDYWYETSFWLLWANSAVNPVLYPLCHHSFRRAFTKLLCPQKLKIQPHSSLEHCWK
Histamine H1 receptor (Homo sapiens), sequence (P35367 whole entry): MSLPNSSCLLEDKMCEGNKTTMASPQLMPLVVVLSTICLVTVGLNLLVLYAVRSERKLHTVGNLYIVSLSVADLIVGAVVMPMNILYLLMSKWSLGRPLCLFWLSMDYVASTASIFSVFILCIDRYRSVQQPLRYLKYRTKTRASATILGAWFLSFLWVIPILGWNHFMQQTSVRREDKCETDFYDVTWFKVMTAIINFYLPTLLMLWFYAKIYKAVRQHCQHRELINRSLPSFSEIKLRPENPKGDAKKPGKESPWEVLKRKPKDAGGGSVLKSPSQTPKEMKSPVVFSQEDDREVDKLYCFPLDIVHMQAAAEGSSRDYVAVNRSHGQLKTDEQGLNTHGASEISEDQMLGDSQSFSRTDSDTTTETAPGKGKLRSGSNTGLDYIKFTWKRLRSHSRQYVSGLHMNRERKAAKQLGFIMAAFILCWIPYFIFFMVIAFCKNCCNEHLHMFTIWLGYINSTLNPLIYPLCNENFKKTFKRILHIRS
T1 sequence (P25021 whole entry): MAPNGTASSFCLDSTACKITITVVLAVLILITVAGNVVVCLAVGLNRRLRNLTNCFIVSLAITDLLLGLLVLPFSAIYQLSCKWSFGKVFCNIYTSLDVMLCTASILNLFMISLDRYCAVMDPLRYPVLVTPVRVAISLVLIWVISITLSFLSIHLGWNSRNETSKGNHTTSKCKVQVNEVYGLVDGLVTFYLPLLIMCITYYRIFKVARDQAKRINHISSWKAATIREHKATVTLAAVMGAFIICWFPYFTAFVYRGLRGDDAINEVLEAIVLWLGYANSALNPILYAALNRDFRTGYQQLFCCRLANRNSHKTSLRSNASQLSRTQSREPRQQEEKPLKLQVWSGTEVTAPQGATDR

Row | SMILES | EC50 (Histamine H2 receptor [1]; read-out: EC50) [nM] | inhibition [2] | Activity (Histamine H2 receptor [3]) [%] | Activity [4] | IC50 (Histamine H3 receptor [5]) [nM] | inhibition [6] | Activity [7] | Activity (Mus musculus [8]) | EC50 (Histamine H2 receptor [1]; read-out: pEC50 (converted)) [nM] | EC50 (Histamine H2 receptor [1]) | Ki (Histamine H3 receptor [9]) [nM] | Activity (Mus musculus [10]) [%] | Activity (Mus musculus [11]) [g] | Activity (Mus musculus [12]) | Activity (Mus musculus [13]) [%] | IC50 [14] [nM]
1 | COc1ccc(-c2nc(N)nc3c2CC(C)CC3)cc1 (stereo unspecified) | 2120 | inactive | 50 | inactive | 4680 | inactive | inactive |  |  |  |  |  |  |  |  | 
2 | CC1CCCc2c(-c3ccc(F)cc3)nc(N)nc21 (stereo unspecified) | 80 | inactive |  | inactive | 560 | inactive | inactive |  |  |  |  |  |  |  |  | 
3 | CC(N)(Cc1cnc[nH]1)C(=O)O (racemic) |  |  |  |  |  |  |  | inactive |  |  |  |  |  |  |  | 
4 | COc1ccc(-c2nc(N)nc3c2CCCC3)cc1 | 1390 | inactive |  | inactive | 2750 | inactive | inactive |  | 1290 |  |  |  |  |  |  | 
5 | CC1CCCc2c1nc(N)nc2C1CCCCC1 (stereo unspecified) | 360 | inactive | 50 | inactive | 240 | inactive | inactive |  |  |  |  |  |  |  |  | 
6 | Cc1ccc(-c2nc(N)nc3c2CCCC3C)cc1 (stereo unspecified) | 880 | inactive | 50 | inactive | 2930 | inactive | inactive |  |  |  |  |  |  |  |  | 
7 | CC1CCCc2c(-c3ccc(Cl)cc3)nc(N)nc21 (stereo unspecified) | 80 | inactive | 50 | inactive | 900 | inactive | inactive |  |  |  |  |  |  |  |  | 
8 | CC1CCCc2c(-c3ccc([N+](=O)[O-])cc3)nc(N)nc21 (stereo unspecified) | 5290 | inactive | 50 | inactive | 12300 | inactive | inactive |  | 5370 |  |  |  |  |  |  | 
9 | CC1CCCc2c(-c3ccccc3)nc(N)nc21 (stereo unspecified) | 100 | inactive | 50 | inactive | 1300 | inactive | inactive |  |  |  |  |  |  |  |  | 
10 | CC1CCCc2c(-c3cccc4ccccc34)nc(N)nc21 (stereo unspecified) |  | inactive | < 50 | inactive | 2710 | inactive | inactive |  |  | Not Active |  |  |  |  |  | 
11 | c1ccc(CNc2ccnc(Nc3ccc(OCCN4CCCCC4)cc3)n2)cc1 |  |  |  |  |  |  |  |  |  |  | 4.49 |  |  |  |  | 
12 | C[C@H]1CNCCc2ccc(Cl)cc21 [LORCASERIN] |  |  |  |  |  |  |  |  |  |  |  | 40 | 0.95 | Tde | 22.4 | 
13 | CC1CCCc2c(-c3cccnc3)nc(N)nc21 (stereo unspecified) |  | inactive | < 50 | inactive | 6800 | inactive | inactive |  |  | Not Active |  |  |  |  |  | 
14 | CC1CCCc2c(-c3ccc(Br)cc3)nc(N)nc21 (stereo unspecified) |  | inactive | < 50 | inactive | 3100 | inactive | inactive |  |  | Not Active |  |  |  |  |  | 
15 | Cc1ccc(C2(O)CCN(c3nc(C)nc4ccsc34)CC2)nc1 |  |  |  |  |  |  |  |  |  |  | 6.07 |  |  |  |  | 
16 | CCCCc1cc(-c2ccc(OC)cc2)nc(N)n1 | 5180 | inactive |  | inactive | 4450 | inactive | inactive |  | 5250 |  |  |  |  |  |  | 
17 | COc1cccc(-c2nc(N)nc3c2CCCC3C)c1 (stereo unspecified) | 250 | inactive | 50 | inactive | 70 | inactive | inactive |  |  |  |  |  |  |  |  | 
18 | COc1ccc(-c2nc(NC(=O)c3cc4ccccc4n3CC(=O)O)ncc2CC2CCCCC2)c(OC)c1 |  |  |  |  |  |  |  |  |  |  |  |  |  |  |  | < 50
19 | CC1CCCc2c(-c3cccc(O)c3)nc(N)nc21 (stereo unspecified) |  | inactive | < 50 | inactive | 4610 | inactive | inactive |  |  | Not Active |  |  |  |  |  | 
20 | CC1CCCc2c(-c3ccc(C#N)cc3)nc(N)nc21 (stereo unspecified) |  | inactive | < 50 | inactive | 5500 | inactive | inactive |  |  | Not Active |  |  |  |  |  | 
21 | CC1CCCc2c(-c3cccc(Br)c3)nc(N)nc21 (stereo unspecified) | 840 | inactive | 50 | inactive | 90 | inactive | inactive |  | 316 |  |  |  |  |  |  | 
